A selection: hits, their analogues and other compounds. The true share with any hit is near 1.9%.
PLCb3 inh: human PLC-beta3 inhibitors, primary screen, biochemical, fluorescence | inhibition, % at 12.2 µM | 370,000 compounds, 0.18% hits | Purified PLC-beta3, fluorogenic substrate; in the data active = inhibition above about 11%;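 also: 0% = median of compound wells on plate and 100% = full blocker control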
sPLA2-III inh: human group III sPLA2 inhibitors, primary screen, biochemical, QFRET, BODIPY PC-A2 liposome substrate; Group 3 secretory phospholipase A2 (Homo sapiens), Q9NZ20; QFRET BODIPY PC-A2 liposome hydrolysis, fluorescence; inhibition, % at 12.2 µM; 370,000 compounds, 0.56% hits;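 active = inhibition above mean plus 3 SD of compounds lying within the high and low control bounds, cut at about 19% in these data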;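 also: 0% = median of test compound wells and 100% = no enzyme DMSO wells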
procasp7 counter: procaspase-7 activators, primary screen, counter-screen for procaspase-3 activator project, biochemical, absorbance, HTS, human; Caspase-7 (Homo sapiens), P55210; activation, % at 8.5 µM; recombinant procaspase-7, Ac-DEVD-pNA absorbance 405 nm; D23A/D198A/D206A triple mutant, cannot self-cleave; scale: DMSO 0, 5 µM enzyme 100; 330,000 compounds, 0.093% hits;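 active = percent activation above the screen-wide mean plus 3 SD, cut at about 25% in these data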
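System: Procaspase-7 triple mutant (PC-7 D3A); measure: % activation from two-timepoint absorbance difference, scaled to controls; times: 1 h compound preincubation, 2 h substrate cleavage, 25 °C; also added: Ac-DEVD-pNA substrate, 400 µM as added; measured by: Epi-absorbance of released pNA at 405 nm, two timepoints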
PLC-gamma1 inh: PLC-gamma1 enzyme inhibitors, primary screen, biochemical, fluorescence, purified enzyme | 1-phosphatidylinositol 4,5-bisphosphate phosphodiesterase gamma-1 (Homo sapiens), P19174 | fluorogenic substrate | inhibition, % at 12.2 µM | 370,000 compounds, 0.84% hits | AID 720700, 2013; in the data active = inhibition above about 9.5%
Arr AP2 block: inhibitors of beta-arrestin/AP2 binding, primary screen, biochemical, GPCR trafficking, flow cytometry; beta-arrestin 1 C-terminal peptide binding to AP2 beta2-adaptin appendage (human); 340,000 compounds, 0.31% hits; AID 504490, 2011; inhibition, % at 10 µM; FITC-arrestin peptide / GST-AP2 beads; AP2 beta2 appendage carries R879A mutation;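 active = inhibition above a set limit, near 3 SD of compounds lacking own fluorescence, cut at about 54% in these data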;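 also: plate controls were DMSO wells for no effect and 5 µM unlabelled arrestin peptide for full effect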
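System: GST-tagged AP2 beta2-adaptin appendage (R879A) on 4 µm glutathione beads / Reagent: FITC-arrestin peptide, 50 nM / Detection: HyperCyt-sampled flow cytometry, FL1 channel, ex 488/em 535 nm / Timing: 12 min plus 1 h, RT / Buffer or medium: PBS plus Tween 20 (0.05%) and BSA (0.1%)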
procasp3 activ: activators of human procaspase-3 D3A mutant, primary screen, biochemical, absorbance, PC-3 D3A mutant, single concentration. activation, % at 8.5 µM. Caspase-3 (Homo sapiens), P42574. recombinant procaspase-3 D3A, Ac-DEVD-pNA absorbance 405 nm. AID 463141, 2010. 330,000 compounds, 0.11% hits;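 active = activation above the mean of all tested compounds plus 3 SD, cut at about 21% in these data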;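 also: 0% = DMSO alone and 100% = DMSO wells spiked with extra 5 µM PC-3 D3A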
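Compound: 8.5 µM single point, 0.8% DMSO / Material: Autoprocessing-dead procaspase-3 D3A mutant enzyme / Timing: 1 h preincubation plus 2 h reaction at 25 °C / Medium: Zinc-free HEPES/NaCl buffer with 0.01% Triton X-100 at pH 7.4 / Technique: 405 nm absorbance of p-nitroaniline, reads at 0 and 120 min / Repeats: one well per compound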
hGIII sPLA2 conf: human group III sPLA2 inhibitors, confirmation, biochemical, QFRET, triplicate; shares compounds with sPLA2-III inh; recombinant hGIII-sPLA2, BODIPY PC-A2 QFRET fluorescence; inhibition, % at 12.2 µM; 2,000 compounds, 34% hits; AID 743280, 2014;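 active = mean inhibition across triplicates above the hit cutoff set in the earlier primary screen, cut at about 19% in these data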;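 also: 0% = enzyme with DMSO and 100% = DMSO wells lacking enzyme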
535nm interf: 535nm fluorescence optical interference, confirmation, artefact control for HGIII-sPLA2 inhibitor project, biochemical, QFRET; shares compounds with sPLA2-III inh; BODIPY FL product fluorescence interference; inhibition, % at 12.2 µM; 2,000 compounds, 8.5% hits;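 active = average inhibition above the solvent-only control mean plus 3 SD, cut at about 6% in these data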;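 also: 0% = DMSO with substrate plus product and 100% = DMSO with substrate alone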
BODIPY interf DR: 535nm fluorescence optical interference, dose response, artefact control for HGIII-sPLA2 inhibitor project, biochemical, QFRET; shares compounds with sPLA2-III inh; BODIPY FL product fluorescence interference, cell-free; IC50, µM; 240 tested, under 10 active;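 active = IC50 at or below 10 µM; inactive = IC50 above 10 µM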
* = called active by the depositor; · = no result given.

SMILES	PLCb3 inh	sPLA2-III inh	procasp7 counter	PLC-gamma1 inh	Arr AP2 block	procasp3 activ	hGIII sPLA2 conf	535nm interf	others
N=C(N)SCc1ccc(Cl)c2ccccc12	-6	45*	·	5	3	·	32*	-11	BODIPY interf DR=>122
COc1cc(C)c2sc3ccccc3c(=O)c2c1NCCN(C)C	-14	20*	·	-9	·	·	17	-22
CCOc1cc2[nH]c(=S)n(C3CC3)c(=O)c2cc1OCC	-9	8	-3	-3	0	-8	·	·
Cc1ccc(-c2nnc(Nc3ccc(CC(N)=O)cc3)c3ccccc23)cc1S(=O)(=O)NCC1CCCO1 (stereo not given)	-84	19*	-1	-57	26	-4	-3	-26
CCc1nc2ccc(C(=O)Nc3ccc4c(c3)OCC(=O)N4)cn2c1N(CC)Cc1cccc(Br)c1	-85	-23	·	-60	·	·	·	·
Cc1ccc(C2CC2C(=O)NNC(=S)Nc2ccc(Cl)cc2)cc1 (stereo not given)	-2	21*	-14	2	11	8	9	12*
O=S(=O)(c1ccc(-c2n[nH]c(=S)o2)cc1)N1CCCC1	-130	21*	-5	-97	20	-7	18	-3
O=C(CCC(=O)Nc1ccccc1Cl)NNC(=O)NC1CCCCC1	-9	6	6	0	6	6	·	·
COC(=O)c1sc(C(C)(C)C)cc1CSc1ccccc1	-4	21*	8	3	-9	3	-21	-8
C=CCNC(=S)NNC(=O)CSc1nc2ccccc2s1	-3	30*	-10	0	-2	-3	20*	0
O=C(CSCc1ccccc1Cl)NNC(=S)Nc1ccccc1	-1	41*	-14	-2	2	-5	42*	2	BODIPY interf DR=>122
OC[C@H]1CC[C@@H]2O[C@H](CCc3ccc(-c4ccc(F)cc4)cc3)[C@H](n3cc(C4CC4)nn3)C[C@@H]2O1	-1	-11	·	1	·	·	·	·
Cc1cccc(Oc2cc(N)cc([N+](=O)[O-])c2)c1	-1	20*	5	2	-3	5	16	-2
COCCCNCCCCSc1ccc(Cl)cc1	-1	22*	4	8	3	4	-8	-27
OC(c1ccccc1)(c1ccccc1)C1CCN(CCCOc2ccc3c(c2)CCCC3)CC1	1	-5	·	2	·	·	·	·
c1ccn(-c2ccc(-c3noc(CCc4ccncc4)n3)cc2)c1	4	-18	·	7	·	·	·	·
CNS(=O)(=O)c1cccc(C(=O)NCC2(N3CCCCC3)CCCCC2)c1	-8	6	6	1	-26	7	·	·
O=C(NNC(=O)c1csc(-c2cccs2)n1)c1ccc(Cl)cc1	-7	-1	·	6	·	·	·	·
CC(=O)Oc1ccc(C(=O)Nc2ccc3c(c2)C(=O)N(CCC(=O)O)C3=O)cc1	-483	0	-5	-345	-1	0	·	·
